Columns and labels:
Type in all cases: functional
[1] = Cytotoxicity against human RXF393 cells after 48 hrs by SRB assay; conditions: RXF 393, 48 h
How it was run: (§1)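 NCI-60 five-dose screen: compounds dissolved in DMSO/H2O, tested at five 10-fold dilutions (10^-4 to 10^-8 M) for 48 h. Growth measured by sulforhodamine B optical density at time zero and after 48 h drug or vehicle exposure. Percentage growth calculated relative to control. GI50 is the molar concentration giving 50% reduction in net cell growth versus day-0 cell numbers.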

[2] = Cytotoxicity against human LOXIMVI cells after 48 hrs by SRB assay; conditions: LOX IMVI; how it was run: as §1
[3] = Cytotoxicity against human OVCAR3 cells after 48 hrs by SRB assay; conditions: OVCAR-3, 48 h; how it was run: as §1
[4] = Cytotoxicity against human TK10 cells after 48 hrs by SRB assay; conditions: TK-10, 48 h
How it was run: (§2)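 NCI-60 five-dose screen. Compounds dissolved in DMSO/H2O and tested at five 10-fold dilutions (10^-4 to 10^-8 M) for 48 h. Growth read by sulforhodamine B optical density at time zero and after 48 h of exposure to compound or vehicle. Percent growth calculated against control. GI50 is the molar concentration giving 50% reduction in net cell growth relative to cell number on day 0.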

MDA-MB-468 = experiment: Cytotoxicity against human MDA-MB-468 cells after 48 hrs by SRB assay; conditions: MDA-MB-468, 48 h; how it was run: as §1
[5] = Cytotoxicity against human SW620 cells after 48 hrs by SRB assay; conditions: SW-620, 48 h; how it was run: as §1
[6] = Cytotoxicity against human OVCAR8 cells after 48 hrs by SRB assay; conditions: OVCAR-8, 48 h; how it was run: as §1
CCRF-CEM = experiment: Cytotoxicity against human CCRF-CEM cells after 48 hrs by SRB assay; how it was run: as §1
HT-29 = experiment: Cytotoxicity against human HT-29 cells after 48 hrs by SRB assay; conditions: HT-29, 48 h; how it was run: as §1
SK-MEL-5 = experiment: Cytotoxicity against human SK-MEL-5 cells after 48 hrs by SRB assay; conditions: SK-MEL-5, 48 h; how it was run: as §1
[7] = Cytotoxicity against human HOP62 cells after 48 hrs by SRB assay; conditions: HOP-62, 48 h
How it was run: (§3)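 NCI-60 five-dose screen: compounds in DMSO/H2O tested at 10^-4 to 10^-8 M (10-fold steps) for 48 h. Cell mass read by sulforhodamine B optical density at time zero and after exposure to compound or vehicle. GI50 is the concentration giving 50% reduction in net cell growth relative to day-0 cell numbers.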

NCI-H522 = experiment: Cytotoxicity against human NCI-H522 cells after 48 hrs by SRB assay; conditions: NCI-H522, 48 h; how it was run: as §1
ACHN = experiment: Cytotoxicity against human ACHN cells after 48 hrs by SRB assay; how it was run: as §1
M14 = experiment: Cytotoxicity against human M14 cells after 48 hrs by SRB assay; conditions: M14, 48 h; how it was run: as §1
Malme-3M = experiment: Cytotoxicity against human MALME-3M cells after 48 hrs by SRB assay; how it was run: as §3
[8] = Cytotoxicity against human MOLT4 cells after 48 hrs by SRB assay; conditions: MOLT-4, 48 h; how it was run: as §1
A498 = experiment: Cytotoxicity against human A498 cells after 48 hrs by SRB assay; conditions: A498, 48 h; how it was run: as §1
KM12 = experiment: Cytotoxicity against human KM12 cells after 48 hrs by SRB assay; conditions: KM12, 48 h; how it was run: as §1
[9] = Cytotoxicity against human OVCAR5 cells after 48 hrs by SRB assay; conditions: OVCAR-5, 48 h; how it was run: as §1
[10] = Cytotoxicity against human PC3 cells after 48 hrs by SRB assay; conditions: PC-3, 48 h; how it was run: as §1
[11] = Cytotoxicity against human OVCAR4 cells after 48 hrs by SRB assay; conditions: OVCAR-4, 48 h; how it was run: as §1
[12] = Cytotoxicity against human NCI-ADR-RES cells after 48 hrs by SRB assay; how it was run: as §1
[13] = Cytotoxicity against human SF539 cells after 48 hrs by SRB assay; conditions: SF-539, 48 h; how it was run: as §1
NCI-H23 = experiment: Cytotoxicity against human NCI-H23 cells after 48 hrs by SRB assay; conditions: NCI-H23, 48 h; how it was run: as §1
[14] = Cytotoxicity against human HCC2998 cells after 48 hrs by SRB assay; conditions: HCC 2998, 48 h; how it was run: as §1
[15] = Cytotoxicity against human SKOV3 cells after 48 hrs by SRB assay; conditions: SK-OV-3, 48 h; how it was run: as §1
[16] = Cytotoxicity against human Caki1 cells after 48 hrs by SRB assay; conditions: CAKI-1, 48 h; how it was run: as §1
[17] = Cytotoxicity against human SF268 cells after 48 hrs by SRB assay; conditions: SF-268, 48 h; how it was run: as §1
[18] = Cytotoxicity against human Hs 578T cells after 48 hrs by SRB assay; how it was run: as §1
[19] = Cytotoxicity against human DU145 cells after 48 hrs by SRB assay; conditions: DU-145, 48 h; how it was run: as §1
[20] = Cytotoxicity against human HCT15 cells after 48 hrs by SRB assay; conditions: HCT-15, 48 h; how it was run: as §1
[21] = Cytotoxicity against human COLO205 cells after 48 hrs by SRB assay; conditions: COLO 205, 48 h; how it was run: as §1
U-251 = experiment: Cytotoxicity against human U251 cells after 48 hrs by SRB assay; conditions: U-251, 48 h; how it was run: as §2
[22] = Cytotoxicity against human HCT116 cells after 48 hrs by SRB assay; conditions: HCT-116, 48 h; how it was run: as §1
786-0 = experiment: Cytotoxicity against human 786-0 cells after 48 hrs by SRB assay; conditions: 786-0, 48 h; how it was run: as §1
[23] = Cytotoxicity against human RPMI8226 cells after 48 hrs by SRB assay; conditions: RPMI-8226, 48 h; how it was run: as §1
MCF7 = experiment: Cytotoxicity against human MCF7 cells after 48 hrs by SRB assay; conditions: MCF7, 48 h; how it was run: as §1
[24] = Cytotoxicity against human HOP92 cells after 48 hrs by SRB assay; conditions: HOP-92, 48 h; how it was run: as §1
MDA-MB-435 = experiment: Cytotoxicity against human MDA-MB-435 cells after 48 hrs by SRB assay; conditions: MDA-MB-435, 48 h; how it was run: as §1
SK-MEL-28 = experiment: Cytotoxicity against human SK-MEL-28 cells after 48 hrs by SRB assay; conditions: SK-MEL-28, 48 h; how it was run: as §1
EKVX = experiment: Cytotoxicity against human EKVX cells after 48 hrs by SRB assay; how it was run: as §3
[25] = Cytotoxicity against human UACC62 cells after 48 hrs by SRB assay; conditions: UACC-62, 48 h; how it was run: as §2
NCI-H226 = experiment: Cytotoxicity against human NCI-H226 cells after 48 hrs by SRB assay; conditions: NCI-H226, 48 h; how it was run: as §1
T47D = experiment: Cytotoxicity against human T47D cells after 48 hrs by SRB assay; how it was run: as §2
[26] = Cytotoxicity against human SNB19 cells after 48 hrs by SRB assay; conditions: SNB-19, 48 h; how it was run: as §1
[27] = Cytotoxicity against human UACC257 cells after 48 hrs by SRB assay; conditions: UACC-257, 48 h; how it was run: as §2
SN12C = experiment: Cytotoxicity against human SN12C cells after 48 hrs by SRB assay; how it was run: as §1
K562 = experiment: Cytotoxicity against human K562 cells after 48 hrs by SRB assay; conditions: K562, 48 h; how it was run: as §1
MDA-MB-231 = experiment: Cytotoxicity against human MDA-MB-231 cells after 48 hrs by SRB assay; conditions: MDA-MB-231, 48 h; how it was run: as §1
[28] = Cytotoxicity against human UO31 cells after 48 hrs by SRB assay; conditions: UO-31, 48 h; how it was run: as §2
[29] = Cytotoxicity against human HL-60(TB) cells after 48 hrs by SRB assay; conditions: HL-60, 48 h; how it was run: as §1
A549 = experiment: Cytotoxicity against human A549 cells after 48 hrs by SRB assay; conditions: A549, 48 h; how it was run: as §1
[30] = Cytotoxicity against human SF295 cells after 48 hrs by SRB assay; conditions: SF-295, 48 h; how it was run: as §1
SK-MEL-2 = experiment: Cytotoxicity against human SK-MEL-2 cells after 48 hrs by SRB assay; conditions: SK-MEL-2, 48 h; how it was run: as §1
[31] = Cytotoxicity against human BT549 cells after 48 hrs by SRB assay; conditions: BT-549, 48 h; how it was run: as §1
NCI-H460 = experiment: Cytotoxicity against human NCI-H460 cells after 48 hrs by SRB assay; conditions: NCI-H460, 48 h; how it was run: as §1
[32] = Cytotoxicity against human IGROV1 cells after 48 hrs by SRB assay; conditions: IGROV-1, 48 h; how it was run: as §3

COc1ccc(-c2n[nH]nc2-c2csc3ccccc23)cc1OC
GI50 [1]: 2110 nM | GI50 [2]: 3040 nM | GI50 [3]: 1940 nM | GI50 [4]: 2980 nM | GI50 (MDA-MB-468): 630 nM | GI50 [5]: 3090 nM | GI50 [6]: 4240 nM | GI50 (CCRF-CEM): 3290 nM | GI50 (HT-29): 2780 nM | GI50 (SK-MEL-5): 2830 nM | GI50 [7]: 2180 nM | GI50 (NCI-H522): 601 nM | GI50 (ACHN): 3940 nM | GI50 (M14): 1950 nM | GI50 (Malme-3M): 13300 nM | GI50 [8]: 3050 nM | GI50 (A498): 2960 nM | GI50 (KM12): 2280 nM | GI50 [9]: 7910 nM | GI50 [10]: 3080 nM | GI50 [11]: 6330 nM | GI50 [12]: 2390 nM | GI50 [13]: 1840 nM | GI50 (NCI-H23): 3940 nM | GI50 [14]: 4210 nM | GI50 [15]: 2370 nM | GI50 [16]: 3690 nM | GI50 [17]: 3690 nM | GI50 [18]: 2250 nM | GI50 [19]: 3770 nM | GI50 [20]: 1670 nM | GI50 [21]: 2820 nM | GI50 (U-251): 2190 nM | GI50 [22]: 2840 nM | GI50 (786-0): 3260 nM | GI50 [23]: 3640 nM | GI50 (MCF7): 1450 nM | GI50 [24]: 921 nM | GI50 (MDA-MB-435): 337 nM | GI50 (SK-MEL-28): 4630 nM | GI50 (EKVX): 3420 nM | GI50 [25]: 2770 nM | GI50 (NCI-H226): 13200 nM | GI50 (T47D): 2830 nM | GI50 [26]: 4670 nM | GI50 [27]: 10900 nM | GI50 (SN12C): 8800 nM | GI50 (K562): 516 nM | GI50 (MDA-MB-231): 3210 nM | GI50 [28]: 2780 nM | GI50 [29]: 1700 nM | GI50 (A549): 4520 nM | GI50 [30]: 2330 nM | GI50 (SK-MEL-2): 1440 nM | GI50 [31]: 2170 nM | GI50 (NCI-H460): 3560 nM | GI50 [32]: 4210 nM

Source: ChEMBL document CHEMBL3751743, “Synthesis and anti-cancer screening of novel heterocyclic-(2H)-1,2,3-triazoles as potential anti-cancer agents” (Medchemcomm, 2015)
